In PMC2638640 (Toxicological Sciences, 2008):

What was measured:
[1] = Rate constants for reaction of type 2 alkenes with cysteine sulfhydryl groups; assay type: physicochemical; conditions: second-order rate of reaction with L-cysteine at pH 7.4
Method in brief: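 L-Cysteine was incubated with molar excess of test alkene at pH 7.4 or 8.8, with remaining sulfhydryl measured over time by DTNB absorbance. Pseudo-first-order constants (k1) came from these plots, then second-order constants (k2). Thiolate-corrected constants via log(k k2) = log k2 + pKa – pH, taking sulfhydryl pKa 8.5; n = 4–6 at pH 7.4.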

[2] = system: total free sulfhydryl content in synaptosomes; experiment: Loss of free sulfhydryl groups in synaptosomes; assay type: biochemical, rat; conditions: nonconjugated analogs, striatal synaptosomes
Method in brief: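 Rat striatal synaptosomes (200 μg protein) were incubated 15 min with graded concentrations of test compound or control buffer, then solubilized in 1% SDS. DTNB (3mM) added; after 5 min equilibration at 25°C, absorbance read at 412 nm against a no-DTNB blank. Free thiol calculated from the extinction coefficient 1.36 × 10^4/M/cm; n = 4–6.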

[3] = system: ^3H-DA transport in striatal synaptic vesicles; experiment: Inhibition of vesicular ^3H-DA transport; assay type: biochemical, rat; conditions: nonconjugated analogs, data not shown
Method in brief: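 Rat striatal synaptic vesicles (P5 pellet after osmotic shock of crude synaptosomes), 3 μg protein, were exposed 15 min to graded concentrations of test compound or assay buffer. They were then incubated 3 min at 30°C with Mg2+-ATP (2mM) and 0.30μM 3H-DA. Reaction stopped with cold buffer, followed by rapid filtration and scintillation counting. Nonspecific uptake: 4°C without Mg2+-ATP. IC50 (95% CI) by nonlinear regression; n = 3–5.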

[4] = system: membrane ^3H-DA transport in striatal synaptosomes; experiment: Inhibition of synaptosomal membrane ^3H-DA transport; assay type: biochemical, rat; conditions: for effect on synaptosomal uptake: nonconjugated analogs, striatal synaptosomes; for effect of nucleophile on in vitro neurotoxicity of HNE: nucleophile 500μM, HNE-exposed striatal synaptosomes
Method in brief: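 Striatal synaptosomes from adult male Sprague-Dawley rats (Percoll gradient, 15%/23% interface), 10 μg protein, were exposed 15 min at 30°C to graded concentrations of test compound or Krebs-HEPES buffer. Samples were washed, filter-trapped and superfused 3 min with 0.30μM 3H-DA. Uptake measured ± Na+ (choline substitution), by scintillation. IC50 (95% CI) by nonlinear regression; n = 4–6.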

[5] = ref Doorn and Petersen, 2002, 2003; cited from earlier work

## C=CC=O [Acrolein, acrolein]
[1]
  Log k2 (pH = 7.4): 2.596

## C=CCO [Allyl alcohol, allyl alcohol]
[2]
  effect on synaptosomal sulfhydryl content: did not affect
[3]
  effect on vesicular uptake: did not affect vesicular uptake
[4]
  effect on synaptosomal uptake: did not affect

## CCCCCC(O)C=CC=O (stereo not drawn) [HNE, 4-Hydroxy-2-nonenal]
[1]
  Log k2 (pH = 7.4): 0.938
[5]
  second-order rate constant k2 (mean ± SD), Cys toward HNE: 1.33 ± 0.083 M^∧(−1)s^∧(−1)
  second-order rate constant k2 (mean ± SD), His toward HNE: 2.14 ± 0.312 × 10^−3 M^∧(−1)s^∧(−1)
  second-order rate constant k2 (mean ± SD), Lys toward HNE: 1.33 ± 0.050 × 10^−3 M^∧(−1)s^∧(−1)

## C=CC(C)=O [MVK, methyl vinyl ketone]
[1]
  Log k2 (pH = 7.4): 2.048

## CC(=O)N[C@@H](CS)C(=O)O [NAC, N-acetyl-L-cysteine]
[4]
  effect of nucleophile on in vitro neurotoxicity of HNE: significantly reduced HNE neurotoxicity

## CC(=O)N[C@@H](CCCCN)C(=O)O [NAL, N-acetyl-L-lysine]
[4]
  effect of nucleophile on in vitro neurotoxicity of HNE: neither NAL nor carnosine affected the in vitro neurotoxicity of HNE

## CCC=O [Propanal, propanal]
[2]
  effect on synaptosomal sulfhydryl content: did not affect
[3]
  effect on vesicular uptake: did not affect vesicular uptake
[4]
  effect on synaptosomal uptake: did not affect

## NCCC(=O)N[C@@H](Cc1cnc[nH]1)C(=O)O [carnosine, β-alanyl-L-histidine]
[4]
  effect of nucleophile on in vitro neurotoxicity of HNE: neither NAL nor carnosine affected the in vitro neurotoxicity of HNE
